Measured values published in PubChem BioAssay AID493016 (Southern Research Specialized Biocontainment Screening …, 2011).
The source made the active and inactive calls.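 Rule for the calls: active = compounds blocking at least half of virus-caused cell death at some tested dose; inactive = the rest.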

Test system: HEp-2 RSV Long CPE inhibition, luminescence
Experiment: inhibitors of RSV-induced HEp-2 cell death – RSV Long, synthesized compounds, set 4, dose response (AID 493016)
Procedure, shortened: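 Material: HEp-2 human cells infected with respiratory syncytial virus strain Long; Probe or stimulus: RSV Long infection at multiplicity of infection 0.45; Dosing: Eight-point twofold series, 50 to 0.39 µM final, 0.5% DMSO; Incubation: six-day compound and virus exposure at 37 °C; Detection: luminescent CPE signal; Replication: triplicate wells per compound concentration.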

| Compound | IC50 |
| --- | --- |
| Cc1ccc(NC(=O)[C@@H]2CCCN2S(=O)(=O)c2cccc3cccnc23)c(C)n1 | > 50 µM (inactive) |
| O=C(Nc1ccccc1)[C@@H]1CCCN1S(=O)(=O)c1cccc2cccnc12 | > 50 µM (inactive) |
| CC(C)c1ccccc1NC(=O)[C@@H]1CCCN1S(=O)(=O)c1cccc2cccnc12 | 10.9 µM |
| COc1ccccc1CNC(=O)C1CCN(S(=O)(=O)c2cccc3nonc23)CC1 | 3.1 µM |
| Cc1ccc2c(c1)CCN2C(=O)[C@@H]1CCCN1S(=O)(=O)c1cccc2cccnc12 | > 50 µM (inactive) |
| O=C([C@@H]1CCCN1S(=O)(=O)c1cccc2cccnc12)N1CCc2ccccc21 | > 50 µM (inactive) |
